We go through 21 compounds from PubChem BioAssay AID624363 (Broad Institute, 2012).

The source made the active and inactive calls.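 The calls were made as follows: active = in every test run, a falling-signal curve whose half-maximal concentration is at most twice the top tested dose; inconclusive = runs disagree, flat fit at 30 to 70% inhibition, or poor fit; inactive = every test run inactive.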

System in one experiment: not listed separately
Kind of experiment: inhibitors of MITF-driven TRPM1 reporter, dose response, cell-based, SK-MEL-5, luciferase, dry powder, set 5 (AID 624363). The following applies: SK-MEL-5 TRPM1 promoter luciferase reporter, 24 h; at 35 µM (top of the series). A digest of the protocol:
(§1)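 Material: SK-MEL-5 TRPM1 promoter luciferase reporter cells / Quantity: 2000 reporter cells per well / Incubation: compound exposure 24 h at 37 °C, one day after plating / Benchmarks: parthenolide at 27 µM as positive control / Buffer or medium: phenol red-free DMEM, 10% FBS / Detection: SteadyGlo luciferase luminescence after 5 min at room temperature / Compound: pin-transferred compounds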
In general terms: In a reporter assay the amount or activity of a reporter protein is the signal.
`COc1ccc(C2=C(NC(=O)c3ccc(OC)cc3-c3cccc(OC)c3)C(=O)c3ccccc3C2=O)cc1`: the activity change, negative = inhibition was -14.7% (inactive).
`C=CCNC1=C(NCC=C)C(=O)c2ccccc2C1=O`: the activity change, negative = inhibition is -12.8% (inactive).
Same read-out and setting: the result for `COc1ccc(C2=C(NC(=O)c3ccc4ccccc4c3)C(=O)c3ccccc3C2=O)cc1` reads -15.2% (inactive); that for `O=C(NC1=C(N2CCN(c3ccccc3)CC2)C(=O)c2ccccc2C1=O)c1ccccc1`, -32.8% (inactive); that for `O=C1C(NS(=O)(=O)c2ccc(Br)cc2)=C(N2CCN(c3ccccc3)CC2)C(=O)c2ccccc21`, -44.3% (inactive).
The same measure, in the same setting: the result for `O=C(NC1=C(c2ccc(Oc3ccccc3)cc2)C(=O)c2ccccc2C1=O)c1ccccc1` reads -5.77% (inactive).

The subject of another experiment is SK-MEL-5 TRPM1 promoter luciferase reporter, 24 h. The description is as above.
Settings: not given
In outline:
as §1
With `O=C1C(NCCCN2CCOCC2)=C(Nc2ccccc2)C(=O)c2ccccc21`, the AC50 is 3.7 µM.
Regarding `CCN1CCN(C2=C(NC(=O)c3ccccc3)C(=O)c3ccccc3C2=O)CC1`, the AC50 is 0.783 µM.
Still for that read-out and setting: under `NC1=C(NS(=O)(=O)c2ccc(Br)cc2)C(=O)c2ccccc2C1=O` stands 8.9 µM; under `COc1cccc(-c2cc(C(=O)NC3=C(Cl)C(=O)c4ccccc4C3=O)ccc2OC)c1`, 3.34 µM.
Turning to `O=C(NC1=C(c2ccc(OC(F)(F)F)cc2)C(=O)c2ccccc2C1=O)c1ccco1`, the AC50 was 20.9 µM.
The same measure, in the same setting: the result for `CC(=O)N(C)C1=C(N2CCOCC2)C(=O)c2ccccc2C1=O` reads 2.45 µM.
Still for that read-out and setting: under `CC(=O)NC1=C(c2ccc(Oc3ccccc3)cc2)C(=O)c2ccccc2C1=O` stands 19.8 µM; under `O=C1C(Nc2ccccc2)=C(N2CCCCC2)C(=O)c2ccccc21`, 6.28 µM.
Turning to `CC(=O)NC1=C(c2ccccc2)C(=O)c2ccccc2C1=O`, the half-maximal activity concentration (AC50) is 6.67 µM.
On the same count and under the same terms, the result for `C=CCNC1=C(NS(=O)(=O)c2cccs2)C(=O)c2ccccc2C1=O` reads 14.2 µM; that for `O=C1C(NS(=O)(=O)c2cccs2)=C(N2CCCCC2)C(=O)c2ccccc21`, 22.1 µM; that for `COC1=C(NS(=O)(=O)c2cccs2)C(=O)c2ccccc2C1=O`, 17.5 µM.
Regarding `O=C1C(NS(=O)(=O)c2ccc(Br)s2)=C(N2CCSCC2)C(=O)c2ccccc21`, the half-maximal activity concentration (AC50) is 22.7 µM.
On the same count and under the same terms, under `CCN(CC)CCNC1=C(Nc2ccccc2)C(=O)c2ccccc2C1=O` stands 4.88 µM.
On the same count and under the same terms, the result for `O=C1C=C(NS(=O)(=O)c2ccccc2)C(=O)c2ccccc21` reads 7.45 µM.

Broadly, the AC50 is the concentration at which the activity in the assay is half-maximal.
